Source: ChEMBL document CHEMBL1154840, “New pyrazoles incorporating pyrazolylpyrazole moiety: synthesis, anti-HCV and antitumor activity” (Eur J Med Chem, 2010)
Values after ≈ are worked out from the molar mass of the structure shown. Active and inactive are the calls of the source. The calls are words filed in the database; no cut-off is given here.

How the values were obtained:
Hepacivirus hominis = assay: Inhibition of HCV […] by quantitative RT-PCR
Outline: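 HCV replicon cells, 1×10^4 per well, were plated and the next day exposed to serially diluted compounds in DMEM with 2% FBS and 0.5% DMSO at 37 °C. Total RNA was extracted and HCV RNA copy number was measured by quantitative RT-PCR. Five replicates per point; MIC reported.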

Mus musculus [1] = assay: Toxicity in mouse Colon 38 cells xenografted C57BL/6 mouse assessed as mortality at 3 mg/kg, iv administered as a single dose; type: organism-based, MC-38; design: dose 3 mg/kg, route intravenous; details: in vivo
MC-38 [2] = assay: Growth inhibition of mouse Colon 38 cells after 72 hrs by sulforhodamine B assay relative to etoposide; type: functional
Outline: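 Exponentially growing cells were seeded on day 0. Graded drug concentrations were added on day 1, followed by 72 h at 37 °C. Cell number was estimated by SRB assay, with a separate day-1 count. GI50 is the concentration giving a 50% reduction in net protein increase versus control.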

Mus musculus [3] = assay: Toxicity in mouse Colon 38 cells xenografted C57BL/6 mouse assessed as body weight change at 3 mg/kg, iv administered as a single dose; type: organism-based, MC-38; design: dose 3 mg/kg, route intravenous; details: in vivo
Outline: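 Female C57BL/6 mice, 6 weeks old, had about 30 mg of Colon 38 tumour tissue implanted s.c. in the flank. When tumours reached about 300 mm³ on day 1, mice were randomised into control and treatment groups (n = 5 each). Compound in 5% glucose was given once on day 1 by tail-vein i.v. injection; controls received 5% glucose. Body weight was tracked over subsequent days.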

[4] = test system: Measles virus (SSPE virus); assay: Antiviral activity against measles virus infected in hamster brain assessed as inhibition of subacute sclerosing panencephalitis dosed intracranially by HPLC
[5] = Antioxidant activity against peroxynitrite-induced tyrosine nitration after 15 mins by HPLC; type: functional
Outline: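 Tyrosine (100 μM) was reacted with equimolar peroxynitrite and increasing compound concentrations (0–300 μM) in 100 mM phosphate buffer pH 7.4 at 37 °C for 15 min. 3-Nitrotyrosine formation was measured by reverse-phase C18 HPLC using a methanol/water/HCl and acetonitrile/water/HCl mobile phase. IC50 reported.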

[6] = test system: Radical scavenging activity; assay: Antioxidant activity against DPPH radical scavenging activity after 30 mins by ELISA; type: functional; design: concentration or dose not given beside the values
Outline: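 DPPH radical scavenging. Compounds were dissolved in DMSO and serially diluted, 0.0–100 μM/ml. 10 µl was added to 90 µl of 100 µM DPPH in methanol and incubated 30 min at 37 °C in the dark. Decrease in absorbance was read at 515 nm. % reduction = [(A_B − A_A)/A_B] × 100, against a DMSO/DPPH blank. Triplicate.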

[7] = target: DNA topoisomerase 2-alpha (Mus musculus) (UniProt Q01320); assay: Inhibition of mouse DNA topoisomerase 2 assessed as relaxation of supercoiled pBR322 plasmid DNA after 1 hr by electrophoresis relative to etoposide
Chain of DNA topoisomerase 2-alpha (Mus musculus) (Q01320 whole entry): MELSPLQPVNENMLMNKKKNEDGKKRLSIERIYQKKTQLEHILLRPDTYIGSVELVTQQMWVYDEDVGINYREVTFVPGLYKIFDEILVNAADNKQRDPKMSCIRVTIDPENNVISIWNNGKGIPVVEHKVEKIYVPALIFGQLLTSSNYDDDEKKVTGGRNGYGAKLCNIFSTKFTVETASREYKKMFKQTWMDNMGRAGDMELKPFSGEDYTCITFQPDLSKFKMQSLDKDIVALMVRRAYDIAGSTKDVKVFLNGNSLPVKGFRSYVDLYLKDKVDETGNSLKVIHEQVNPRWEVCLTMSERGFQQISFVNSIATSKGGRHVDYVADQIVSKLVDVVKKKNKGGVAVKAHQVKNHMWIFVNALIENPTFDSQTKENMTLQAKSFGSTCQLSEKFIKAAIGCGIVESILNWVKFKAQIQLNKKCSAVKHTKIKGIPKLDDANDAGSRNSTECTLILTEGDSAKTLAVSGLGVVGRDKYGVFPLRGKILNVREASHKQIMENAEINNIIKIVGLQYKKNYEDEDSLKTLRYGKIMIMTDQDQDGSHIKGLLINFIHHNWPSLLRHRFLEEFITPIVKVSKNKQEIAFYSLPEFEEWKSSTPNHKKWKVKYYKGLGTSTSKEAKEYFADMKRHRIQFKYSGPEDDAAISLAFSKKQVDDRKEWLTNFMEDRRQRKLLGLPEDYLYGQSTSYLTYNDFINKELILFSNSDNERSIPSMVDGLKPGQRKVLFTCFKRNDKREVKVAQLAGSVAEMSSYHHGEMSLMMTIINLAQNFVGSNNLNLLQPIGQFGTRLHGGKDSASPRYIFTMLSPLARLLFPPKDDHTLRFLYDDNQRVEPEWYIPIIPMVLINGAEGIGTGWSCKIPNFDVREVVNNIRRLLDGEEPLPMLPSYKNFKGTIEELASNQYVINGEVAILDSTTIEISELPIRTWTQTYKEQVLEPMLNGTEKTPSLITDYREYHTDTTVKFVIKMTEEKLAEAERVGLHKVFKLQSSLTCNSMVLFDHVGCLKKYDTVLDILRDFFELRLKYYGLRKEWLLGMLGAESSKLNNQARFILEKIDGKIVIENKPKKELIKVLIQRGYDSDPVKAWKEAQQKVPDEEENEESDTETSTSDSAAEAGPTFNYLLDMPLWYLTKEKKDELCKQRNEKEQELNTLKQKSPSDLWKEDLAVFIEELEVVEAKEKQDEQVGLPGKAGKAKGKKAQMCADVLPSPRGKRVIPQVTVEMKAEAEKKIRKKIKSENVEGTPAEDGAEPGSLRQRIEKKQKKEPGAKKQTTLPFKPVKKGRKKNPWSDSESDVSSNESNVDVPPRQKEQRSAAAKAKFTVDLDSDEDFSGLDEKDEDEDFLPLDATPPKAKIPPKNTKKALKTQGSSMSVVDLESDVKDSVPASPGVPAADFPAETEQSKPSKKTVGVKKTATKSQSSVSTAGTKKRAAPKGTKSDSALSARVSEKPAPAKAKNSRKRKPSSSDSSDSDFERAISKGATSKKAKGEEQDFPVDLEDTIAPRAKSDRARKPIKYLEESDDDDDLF
Outline: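 Topoisomerase II was purified from P388 cells. 0.125 μg supercoiled pBR-322 DNA was incubated with 1 unit of enzyme at 30 °C for 1 h in 50 mM Tris–HCl pH 8.0, 100 mM KCl, 10 mM MgCl2, 0.5 mM DTT, 1 mM ATP and 30 μg/ml BSA. Products were resolved on 0.7% agarose in TBE and stained with ethidium bromide.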

MC-38 [8] = assay: Antitumor activity against mouse Colon 38 cells xenografted in C57BL/6 mouse assessed as tumor volume at 3 mg/kg, iv administered as a single dose; type: functional, organism-based; design: dose 3 mg/kg
Outline: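 Female C57BL/6 mice, 6 weeks old, were inoculated s.c. in the flank with about 30 mg Colon 38 tumor tissue. When tumors reached approximately 300 mm³ (day 1), mice were randomized, n = 5 per group. Compound in 5% glucose was given as a single i.v. tail-vein dose on day 1; controls received 5% glucose. Tumor volume = ([…])/2; body weight also recorded.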

| Structure (SMILES) | MIC (Hepacivirus hominis) [µg/mL] | Activity (Mus musculus [1]) | RatioGI50 (MC-38 [2]) | Activity (Mus musculus [3]) | MIC [4] [µg/mL] | IC50 [5] [µM] | Activity [6] [%] | Ratio [7] | Activity (MC-38 [8]) |
| --- | --- | --- | --- | --- | --- | --- | --- | --- | --- |
| CC(=O)c1nn(-c2ccc([N+](=O)[O-])cc2)cc1C(=O)c1ccccc1 | 0.144 (≈ 0.429 µM) | Non-toxic | 260.9 | Non-toxic | 3.09 (≈ 9.21 µM) | 31.5 | 98.2 | 261 | Active |
| CC(=O)c1nn(-c2ccc(C)cc2)cc1C(=O)c1ccccc1 | 0.159 (≈ 0.522 µM) | Non-toxic | 188.7 | Non-toxic | 3.42 (≈ 11.3 µM) | 37.8 | 95.8 | 189 | Active |
| CC(=O)c1nn(-c2ccccc2)cc1C(=O)c1nn(-c2ccc(Cl)cc2)cc1C(=O)c1ccccc1 | 0.147 (≈ 0.297 µM) | Non-toxic | 260.9 | Non-toxic | 3.11 (≈ 6.29 µM) | 32.2 | 97.7 | 261 | Active |
| CC(=O)c1nn(-c2ccccc2)cc1C(=O)c1nn(-c2ccccc2)cc1C(=O)c1nn(-c2ccc(C)cc2)cc1C(=O)c1ccccc1 | 0.149 (≈ 0.231 µM) | Non-toxic | 260.6 | Non-toxic | 3.12 (≈ 4.84 µM) | 34 | 96.9 | 261 | Active |
| CC(=O)c1nn(-c2ccccc2)cc1C(=O)c1nn(-c2ccc([N+](=O)[O-])cc2)cc1C(=O)c1ccccc1 | 0.155 (≈ 0.307 µM) | Non-toxic | 194.8 | Non-toxic | 3.22 (≈ 6.36 µM) | 36.6 | 96 | 195 | Active |
| CC(=O)c1nn(-c2ccccc2)cc1C(=O)c1nn(-c2ccccc2)cc1C(=O)c1nn(-c2ccccc2)cc1C(=O)c1ccccc1 | 0.171 (≈ 0.271 µM) | Non-toxic | 150.8 | Non-toxic | 3.71 (≈ 5.89 µM) | 42.1 | 95 | 151 | Active |
| Cc1c(C)c2c(c(C)c1O)CCC(C)(C(=O)O)O2 (centres undefined) [TROLOX] |  |  |  |  |  | 58.4 |  |  |  |
| Cc1ccc(-n2cc(C(=O)c3ccccc3)c(C(=O)c3cn(-c4ccccc4)nc3C(=O)/C=C/N(C)C)n2)cc1 | 0.181 (≈ 0.342 µM) | Non-toxic | 150 | Non-toxic | 3.82 (≈ 7.21 µM) | 42.2 | 94.9 | 150 | Active |
| CC(=O)c1nn(-c2ccccc2)cc1C(=O)c1nn(-c2ccc(C)cc2)cc1C(=O)c1ccccc1 | 0.322 (≈ 0.679 µM) | Non-toxic | 38.46 | Non-toxic | 4.12 (≈ 8.68 µM) | 44.1 | 94 | 38.4 | Active |
| CN(C)/C=C/C(=O)c1nn(-c2ccccc2)cc1C(=O)c1ccccc1 | 0.32 (≈ 0.926 µM) | Non-toxic | 136.4 | Non-toxic | 4 (≈ 11.6 µM) | 44 | 94.5 | 136 | Active |
| CC(=O)c1nn(-c2ccccc2)cc1C(=O)c1ccccc1 | 0.162 (≈ 0.558 µM) | Non-toxic | 168.5 | Non-toxic | 3.62 (≈ 12.5 µM) | 39.5 | 95.2 | 168 | Active |
| CN(C)/C=C/C(=O)c1nn(-c2ccccc2)cc1C(=O)c1nn(-c2ccccc2)cc1C(=O)c1ccccc1 | 0.291 (≈ 0.564 µM) | Non-toxic | 142.9 | Non-toxic | 3.99 (≈ 7.74 µM) | 44 | 94.7 | 143 | Active |
| CN(C)/C=C/C(=O)c1nn(-c2ccccc2)cc1C(=O)c1nn(-c2ccc(Cl)cc2)cc1C(=O)c1ccccc1 | 0.323 (≈ 0.587 µM) | Non-toxic | 37.97 | Non-toxic | 4.15 (≈ 7.55 µM) | 44.6 | 93 | 37.9 | Active |
| Cc1ccc(-n2cc(C(=O)c3ccccc3)c(C(=O)/C=C/N(C)C)n2)cc1 | 0.15 (≈ 0.417 µM) | Non-toxic | 260.4 | Non-toxic | 3.18 (≈ 8.84 µM) | 34.2 | 96.6 | 260 | Active |
| CC(=O)c1nn(-c2ccccc2)cc1C(=O)c1nn(-c2ccccc2)cc1C(=O)c1nn(-c2ccc(Cl)cc2)cc1C(=O)c1ccccc1 | 0.151 (≈ 0.227 µM) | Non-toxic | 196.1 | Non-toxic | 3.2 (≈ 4.81 µM) | 35.1 | 96.1 | 196 | Active |
| O=C1O[C@H]([C@@H](O)CO)C(O)=C1O |  |  |  |  |  |  | 79 |  |  |
| CC(=O)c1nn(-c2ccc(Cl)cc2)cc1C(=O)c1ccccc1 | 0.161 (≈ 0.496 µM) |  | 178.6 |  | 3.52 (≈ 10.8 µM) | 38.1 | 95.5 | 178 |  |
